Screens deposited in PubChem BioAssay by several laboratories.
Jurkat NFkB inh = inhibitors of the PMA/ionomycin-induced NF-kB reporter in Jurkat cells; 330,000 compounds, 0.53% hits; AID 435003; inhibition, % at 4 µM; PMA/ionomycin-induced NF-kB luciferase reporter, luminescence; in the data active = inhibition above about 50%
697 NFkB inh = lowers PMA/ionomycin-induced NF-kB signal in 697 B cells; inhibition, % at 4 µM; AID 435022; 330,000 compounds, 0.33% hits; 697 B-cell NF-kB luciferase reporter, 16 h; in the data active = inhibition above about 35%
NR2E3 ag-1 = activates human NR2E3 receptor; AID 602229; Q9Y5X4; CHO-S Gal4-NCOR/VP16-NR2E3 two-hybrid, luciferase; 360,000 compounds, 0.35% hits; inhibition of corepressor binding, % at 3.98 µM;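 active = inhibition above the mean of all tested compounds plus 3 SD, cut at about 70% in these data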;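 note: higher means lower luciferase signal from less NR2E3 corepressor binding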
Target sequence (Q9Y5X4 whole entry, looked up, the tested form may be a part): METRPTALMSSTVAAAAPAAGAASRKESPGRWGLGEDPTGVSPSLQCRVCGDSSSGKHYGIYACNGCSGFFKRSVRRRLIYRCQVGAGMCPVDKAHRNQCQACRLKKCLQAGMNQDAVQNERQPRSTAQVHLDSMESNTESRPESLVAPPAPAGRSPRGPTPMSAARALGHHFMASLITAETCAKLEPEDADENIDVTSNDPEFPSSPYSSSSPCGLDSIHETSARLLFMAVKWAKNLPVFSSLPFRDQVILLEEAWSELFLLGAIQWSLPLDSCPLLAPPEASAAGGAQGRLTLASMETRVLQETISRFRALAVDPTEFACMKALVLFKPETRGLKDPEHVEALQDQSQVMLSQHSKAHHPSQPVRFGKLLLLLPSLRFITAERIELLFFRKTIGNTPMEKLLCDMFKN
miR122 inh = blocks miR-122 activity in Huh7 sensor cells; Huh7 miR-122 Renilla luciferase sensor, 48 h; neutral wells = 0, positive control = 100; activation (reporter increase), % at 12.5 µM; 340,000 compounds, 0.3% hits; AID 602342;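 active = mean replicate activation score at least 90 and every replicate individually at or above 90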;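 note: higher luciferase means less miR-122 activity so hits act as miR-122 inhibitors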
FGF22 binding = shifts melting point of recombinant human FGF22. Q9HCT0. recombinant FGF22 thermal shift, SYPRO orange fluorescence; percent of sucrose octasulfate shift, DMSO zero. activity (Tm shift, normalised), % at 9.99 µM. 340,000 compounds, 1.5% hits. AID 651658;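 active = mean Tm shift, scaled 0 neutral to 100 positive control, at about 1.3% or above, every replicate too, limit read from the data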
Target sequence (Q9HCT0 whole entry, looked up): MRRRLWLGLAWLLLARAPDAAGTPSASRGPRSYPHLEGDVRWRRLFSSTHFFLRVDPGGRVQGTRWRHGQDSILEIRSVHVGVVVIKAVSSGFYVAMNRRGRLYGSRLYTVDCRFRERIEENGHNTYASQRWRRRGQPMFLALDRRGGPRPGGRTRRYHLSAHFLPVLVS
NR2E3 ag-2 = agonists of human nuclear receptor NR2E3; AID 2300; 320,000 compounds, 0.12% hits; inhibition of corepressor binding, % at 4.78 µM; GST-NR2E3/biotin-RetCOR TR-FRET, 1536-well; Q9Y5X4;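 active = percent inhibition above the cutoff of mean plus 3 SD of all tested compounds, set per screening campaign, cut at about 20% in these data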
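system = GST-tagged NR2E3 plus biotinylated RetCOR corepressor | input = 1.35 nM GST-NR2E3 | also added = 7 nM biotin-RetCOR | schedule = 5 h incubation at 4 °C | measured by = TR-FRET with europium anti-GST and streptavidin-D2, 340 nm excitation | read-out = percent loss of FRET ratio relative to control wells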
Jurkat NFkB conf = inhibitors of the PMA/ionomycin-induced NF-kB reporter in Jurkat cells, retest | shares compounds with Jurkat NFkB inh | Jurkat NF-kB luciferase, 16 h | inhibition, % at 4 µM | 2,700 compounds, 27% hits | AID 435020;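 active = inhibition reaching about 45% at 4 µM in either replicate, limit read from the data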
Hits are given with their value; n = inactive; x = no result given. Rows were chosen to be rich in hits. Some 2.2% of all compounds tested hit in one or more screens of this group.

SMILES	Jurkat NFkB inh	697 NFkB inh	NR2E3 ag-1	miR122 inh	FGF22 binding	NR2E3 ag-2	Jurkat NFkB conf
COc1ccccc1-c1nnc(NC(=O)c2ccc3c(c2)OCO3)s1	57	n	n	x	n	n	n
Oc1ccccc1-c1cc(-c2ccccc2Cl)[nH]n1	n	n	n	n	n	n	n
CCOc1cc(N2CCOCC2)c(OCC)cc1NC(=O)c1cc(S(=O)(=O)N2CCOCC2)ccc1Cl	n	n	n	n	n	x	x
COc1ccc(NC(=O)C(=O)NCCC2CCCCN2S(=O)(=O)c2cccs2)cc1 (stereo not given)	61	n	n	x	n	n	n
CCN1/C(=C/C=C/C=C/c2sc3ccccc3[n+]2CC)Sc2ccccc21	n	n	x	x	x	n	x
Cc1ccccc1NC(=S)N/N=C/c1ccc(O)cc1O	n	n	n	n	n	n	x
O=C(C[C@@H]1C=C[C@H](NC(=O)C2CCC2)[C@H](CO)O1)NCc1ccccc1Cl	x	x	x	x	n	x	x
Cc1cnc(NC(=O)COc2ccc3c(c2)CCC3)s1	n	n	n	x	n	n	n
O=C(CC(Nc1ccc(F)cc1)C(=O)O)c1ccccc1 (stereo not given)	n	n	n	n	x	n	n
CCOC(=O)C(C)Oc1cccc2c(=O)n(CC(=O)NCc3ccc(F)cc3)ccc12 (stereo not given)	73.0	n	n	n	n	n	48.2
O=C(NCCc1ccccc1)C(=O)NCC1CCCN1S(=O)(=O)c1ccccc1 (stereo not given)	56	n	n	n	n	n	n
CNC[C@@H]1OCCCC[C@@H](C)Oc2ccc(NC(=O)c3ccncc3)cc2C(=O)N([C@@H](C)CO)C[C@H]1C	x	x	x	n	n	x	x
Cc1noc(C)c1NC(=O)N(C)C[C@@H]1OCCCC[C@H](C)Oc2ccc(NS(=O)(=O)c3cccs3)cc2C(=O)N([C@@H](C)CO)C[C@H]1C	x	x	x	n	n	x	x
C/C(=N\NC(=O)c1ccc(Cl)c(Cl)c1)c1ccccn1	98.2	n	n	x	n	x	53.4
COc1ccc(NC(=O)N(C)C[C@@H]2Oc3cc(-c4ccc(C)cc4)ccc3S(=O)(=O)N([C@@H](C)CO)C[C@H]2C)cc1	x	x	x	n	n	x	x
Cc1ccc(S(=O)(=O)N(C)C[C@H]2Oc3ccc(N(C)C)cc3CC(=O)N([C@@H](C)CO)C[C@H]2C)cc1	x	x	x	n	n	x	x
CCOC(=O)c1ccc(NC(=O)c2nc[nH]c2C(=O)NCCCNC(=O)c2[nH]cnc2C(=O)Nc2ccc(C(=O)OCC)cc2)cc1	n	n	n	x	n	n	x
Cc1ccc(NC(=O)c2nc[nH]c2C(=O)NCCCCNC(=O)c2[nH]cnc2C(=O)Nc2ccc(C)cc2)cc1	50	n	n	n	n	x	n
CCC(=O)N1[C@H](CO)[C@@H](c2ccccc2)C12CN(C(=O)Nc1cccc(OC)c1)C2	x	x	x	x	n	x	x
COc1ccc(C(=O)N/N=C(\C)c2ccccn2)cc1OC	96.3	n	n	n	n	n	n
CCOc1cc(/C=N/Nc2cccc(C(=O)O)c2)ccc1OC(=O)c1ccccc1	58	n	n	n	n	x	n
COCC(=O)Nc1ccc2c(c1)OC[C@@H](C)N(C(=O)C1CCCC1)C[C@@H](C)[C@H](OC)CN(C)C2=O	x	x	x	n	x	x	x
O=C(CCc1nc2ccccc2c(=O)[nH]1)Nc1nc(-c2cccs2)cs1	n	n	n	x	n	n	x
CC(C)NC(=O)C1CCN(S(=O)(=O)c2ccc(N3CCCC3=O)cc2)CC1	79.3	n	n	n	n	n	n
O=C(Nc1ccc2ccccc2c1)c1cccc(F)c1	n	n	n	n	n	n	n
SMILES	Jurkat NFkB inh	697 NFkB inh	NR2E3 ag-1	miR122 inh	FGF22 binding	NR2E3 ag-2	Jurkat NFkB conf
CCCNS(=O)(=O)c1ccc(OC)c(Cl)c1Cl	n	n	n	n	x	n	x
Cc1ccc(O)c(NC(=O)Cc2ccc3ccccc3c2)c1	74	n	n	n	n	n	n
Cc1nc(-c2ccc(NC(=O)c3ccco3)cc2)cs1	52	n	n	n	n	n	n
C/C(=N\NC(=O)C(c1ccccc1)c1ccccc1)c1ccccn1	78.8	n	n	x	x	n	n
COc1ccccc1-c1ccc([C@H]2[C@@H](CO)N(C(=O)c3cccc(F)c3)[C@H]2C#N)cc1	x	x	x	x	n	x	x
Cc1cc(C(=O)Nc2sc3c(c2C#N)CCC(C)C3)cs1 (stereo not given)	n	n	n	n	x	n	n
C[C@@H]1CCCCO[C@@H](CN(C)C(=O)Nc2ccccc2)[C@@H](C)CN([C@H](C)CO)C(=O)c2cc(NC(=O)CCCN(C)C)ccc2O1	x	x	x	n	x	x	x
C/C(=N\NC(=O)c1cc(-c2cccs2)nc2ccccc12)c1ccccn1	55.1	n	n	151.4	n	n	n
COc1ccc(NC(=O)N2C[C@@H]3[C@H](c4ccccc42)[C@H](CO)N3C(=O)C2CCCC2)cc1	x	x	x	n	n	x	x
CCOc1ccc(S(=O)(=O)NCc2ccccn2)cc1NC(=O)c1ccccc1F	54	n	n	n	n	n	n
CC(C)NC(=O)N(C)C[C@@H]1Oc2c(NS(=O)(=O)c3cn(C)cn3)cccc2C(=O)N([C@@H](C)CO)C[C@@H]1C	x	x	x	n	n	x	x
CN1CCN(C(=O)C[C@@H]2C[C@@H]3c4cc(NC(=O)NC5CCCC5)ccc4O[C@@H]3[C@H](CO)O2)CC1	x	x	x	n	n	x	x
COc1ccc(C#Cc2ccc3c(c2)[C@@H]2[C@@H](CCN2S(=O)(=O)c2ccccc2C)[C@@H](CO)N3C)cc1	x	x	x	n	n	x	x
CC(NC(=S)NC1CCCCC1)c1ccc(C(C)(C)C)cc1 (stereo not given)	n	n	n	n	n	n	x
CN(C)S(=O)(=O)c1cccc(NC(=O)COC(=O)c2ccc3ccccc3n2)c1	60	n	n	n	n	x	n
Cc1ccc(-n2nnc(-c3cc4ccccc4n3C)n2)cc1	n	n	n	n	n	n	n
N/C(=N\OC(=O)c1ccccc1Cl)c1ccccc1	n	n	n	n	x	n	n
O=C(NCc1ccco1)C1CC(c2ccc(C(F)(F)F)cc2)=NO1 (stereo not given)	50	n	n	n	n	n	n
COc1cccc(NC(=O)c2sc3nc4n(c(=O)c3c2C)CCC4)c1	n	n	n	n	n	n	x
CC(C)CC[n+]1ccccc1/C=C/c1ccc(N(C)C)cc1	89.6	n	n	n	n	n	49.0
Clc1cccc(-c2nnc(-c3ccccc3)o2)c1	n	n	n	n	x	n	n
CC1(C)CC(=O)C2=C(C1)NC(SCC(=O)Nc1ccccc1)=C(C#N)C21CCCCC1	n	n	n	n	x	n	x
